Measured values published in ChEMBL document CHEMBL1150351, “Design, synthesis, and biological evaluation of new-generation taxoids” (J Med Chem, 2008).
Calls of active or inactive are those of the source. The calls are words filed in the database; no cut-off is given here.

What was measured:
[1] = Cytotoxicity against Pgp deficient human LCC6 cells after 72 hrs by sulforhodamine B test; assay type: functional, cell-based; settings: C6, 72 h
C6 = assay: Resistance index, Ratio of IC50 for multidrug resistant Pgp expressing human LCC6 cells to IC50 for Pgp deficient human LCC6 cells; assay type: functional; set-up: reference not given here
MCF7 [2] = assay: Cytotoxicity against Pgp deficient human MCF7 cells after 72 hrs by sulforhodamine B test; assay type: functional, cell-based; settings: MCF7, 72 h
[3] = Cytotoxicity against multidrug resistant Pgp expressing human NCI/ADR cells after 72 hrs by sulforhodamine B test; assay type: functional, cell-based; settings: NCI/ADR-RES
[4] = Cytotoxicity against multidrug resistant Pgp expressing human LCC6 cells after 72 hrs by sulforhodamine B test; assay type: functional, cell-based; settings: LCC-6, 72 h
MCF7 [5] = assay: Resistance index, Ratio of IC50 for multidrug resistant Pgp expressing human NCI/ADR cells to IC50 for Pgp deficient human MCF7 cells; assay type: functional; set-up: reference not given here
PANC-1 = assay: Cytotoxicity against multidrug resistant human PANC1 cells after 72 hrs by MTT assay; assay type: functional, cell-based; settings: PANC-1, 72 h
Outline: (§1)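 Pancreatic lines were cultured per ATCC, seeded at 2.5 × 10^4 cells/well and allowed to adhere overnight. The medium was replaced with drug diluted from a 10 mM DMSO stock, or vehicle, for 72 h, in triplicate, with at least three independent trials. MTT at 0.5 mg/mL was added for 3 h, formazan was dissolved in acidified isopropanol, and A570 was read. IC50 came from sigmoid-Emax nonlinear regression.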

[6] = Cytotoxicity against paclitaxel resistant human 1A9PTX10 cells expressing class 1 beta-tubulin mutant after 72 hrs; assay type: functional, cell-based; settings: 1A9/ptx-10, 72 h
Bos taurus [7] = species: Bos taurus; assay: Induction of calf brain tubulin polymerization at 10 uM in absence of GTP by spectrophotometric assay
MIA PaCa-2 = assay: Cytotoxicity against multidrug resistant human MIAPaCa2 cells after 72 hrs by MTT assay; assay type: functional, cell-based; settings: MIA PaCa-2, 72 h; outline: as §1
Bos taurus [8] = species: Bos taurus; assay: Induction of calf brain tubulin polymerization at 10 uM in after 5 mins in absence of GTP by spectrophotometric assay
[9] = Cytotoxicity against paclitaxel resistant human 1A9PTX22 cells expressing class 1 beta-tubulin mutant after 72 hrs; assay type: functional, cell-based; settings: 1A9/ptx-22, 72 h
BXPC-3 = assay: Cytotoxicity against multidrug resistant human BxPC3 cells after 72 hrs by MTT assay; assay type: functional, cell-based; settings: BXPC-3, 72 h; outline: as §1
CFPAC-1 = assay: Cytotoxicity against multidrug resistant human CFPAC1 cells after 72 hrs by MTT assay; assay type: functional, cell-based; settings: CFPAC-1, 72 h; outline: as §1
A2780 = assay: Cytotoxicity against human A2780 cells after 72 hrs; assay type: functional, cell-based; settings: A2780, 72 h

Compound | IC50 [1] [nM] | Ratio IC50 (C6) | IC50 (MCF7 [2]) [nM] | IC50 [3] [nM] | IC50 [4] [nM] | Ratio IC50 (MCF7 [5]) | IC50 (PANC-1) [nM] | IC50 [6] [nM] | Activity (Bos taurus [7]) | IC50 (MIA PaCa-2) [nM] | Activity (Bos taurus [8]) [%] | IC50 [9] [nM] | IC50 (BXPC-3) [nM] | IC50 (CFPAC-1) [nM] | IC50 (A2780) [nM]
COc1ccc(CC(=O)O[C@H]2C(=O)[C@@]3(C)[C@H]([C@H](OC(=O)c4cccc(OC)c4)[C@]4(O)C[C@H](OC(=O)[C@H](O)[C@H](C=C(C)C)NC(=O)OC(C)(C)C)C(C)=C2C4(C)C)[C@]2(OC(C)=O)CO[C@@H]2C[C@@H]3O)cc1 | 0.4 | 1 | 0.6 | 1.8 | 0.4 | 3 | – | – | – | – | – | – | – | – | –
CCC(=O)O[C@H]1C(=O)[C@@]2(C)[C@H]([C@H](OC(=O)c3cccc(OC)c3)[C@]3(O)C[C@H](OC(=O)[C@H](O)[C@H](CC(C)C)NC(=O)C4CC4)C(C)=C1C3(C)C)[C@]1(OC(C)=O)CO[C@@H]1C[C@@H]2O | 0.6 | 22 | 0.4 | 11.8 | 13 | 30 | – | – | – | – | – | – | – | – | –
CCC(=O)O[C@H]1C(=O)[C@@]2(C)[C@H]([C@H](OC(=O)c3ccccc3)[C@]3(O)C[C@H](OC(=O)[C@H](O)[C@H](C=C(C)C)NC(=O)C4CCCCC4)C(C)=C1C3(C)C)[C@]1(OC(C)=O)CO[C@@H]1C[C@@H]2O | 1.3 | 10 | 1 | 18 | 13 | 18 | – | – | – | – | – | – | – | – | –
COc1cccc(C(=O)O[C@H]2[C@@H]3[C@]4(OC(C)=O)CO[C@@H]4C[C@H](O)[C@@]3(C)C(=O)[C@H](OC(=O)OCc3ccccc3)C3=C(C)[C@@H](OC(=O)[C@H](O)[C@H](C=C(C)C)NC(=O)OC(C)(C)C)C[C@]2(O)C3(C)C)c1 | 1.2 | 1.5 | 0.2 | 1.5 | 1.8 | 7.5 | – | – | – | – | – | – | – | – | –
CCC(=O)O[C@H]1C(=O)[C@@]2(C)[C@H]([C@H](OC(=O)c3ccccc3)[C@]3(O)C[C@H](OC(=O)[C@H](O)[C@H](C=C(C)C)NC(=O)C4CCCC4)C(C)=C1C3(C)C)[C@]1(OC(C)=O)CO[C@@H]1C[C@@H]2O | 1.1 | 17 | 1.1 | 22 | 19 | 20 | – | – | – | – | – | – | – | – | –
CCC(=O)O[C@H]1C(=O)[C@@]2(C)[C@H]([C@H](OC(=O)c3cccc(OC)c3)[C@]3(O)C[C@H](OC(=O)[C@H](O)[C@H](CC(C)C)NC(=O)C4CCCCC4)C(C)=C1C3(C)C)[C@]1(OC(C)=O)CO[C@@H]1C[C@@H]2O | 1 | 12 | 0.7 | 6.5 | 12 | 9.3 | – | – | – | – | – | – | – | – | –
CCC(=O)O[C@H]1C(=O)[C@@]2(C)[C@H]([C@H](OC(=O)c3cccc(OC)c3)[C@]3(O)C[C@H](OC(=O)[C@H](O)[C@H](C=C(C)C)NC(=O)OC(C)(C)C)C(C)=C1C3(C)C)[C@]1(OC(C)=O)CO[C@@H]1C[C@@H]2O | 1 | – | 0.36 | 0.33 | – | – | 22.6 | 3.65 | Active | 0.68 | > 90 | 3.88 | 3.03 | 0.89 | 0.76
CCC(=O)O[C@H]1C(=O)[C@@]2(C)[C@H]([C@H](OC(=O)c3ccccc3)[C@]3(O)C[C@H](OC(=O)[C@H](O)[C@H](C=C(C)C)NC(=O)C4=CCCCC4)C(C)=C1C3(C)C)[C@]1(OC(C)=O)CO[C@@H]1C[C@@H]2O | 1.2 | 9.2 | 0.3 | 3.8 | 11 | 13 | – | – | – | – | – | – | – | – | –
CCC(=O)O[C@H]1C(=O)[C@@]2(C)[C@H]([C@H](OC(=O)c3ccccc3)[C@]3(O)C[C@H](OC(=O)[C@H](O)[C@H](CC(C)C)NC(=O)OC4CCCC4)C(C)=C1C3(C)C)[C@]1(OC(C)=O)CO[C@@H]1C[C@@H]2O | 2.6 | 5.4 | 1.3 | 8.8 | 14 | 6.8 | – | – | – | – | – | – | – | – | –
CCC(=O)O[C@H]1C(=O)[C@@]2(C)[C@H]([C@H](OC(=O)c3cccc(OC)c3)[C@]3(O)C[C@H](OC(=O)[C@H](O)[C@H](C=C(C)C)NC(=O)C4CCC4)C(C)=C1C3(C)C)[C@]1(OC(C)=O)CO[C@@H]1C[C@@H]2O | 1.6 | 9.4 | 0.8 | 8.8 | 15 | 11 | – | – | – | – | – | – | – | – | –
CCC(=O)O[C@H]1C(=O)[C@@]2(C)[C@H]([C@H](OC(=O)c3cccc(OC)c3)[C@]3(O)C[C@H](OC(=O)[C@H](O)[C@H](CC(C)C)NC(=O)OC4CCCC4)C(C)=C1C3(C)C)[C@]1(OC(C)=O)CO[C@@H]1C[C@@H]2O | 0.76 | 3.4 | 0.17 | 1.18 | 2.6 | 6.9 | – | – | – | – | – | – | – | – | –
COc1cccc(C(=O)O[C@H]2[C@@H]3[C@]4(OC(C)=O)CO[C@@H]4C[C@H](O)[C@@]3(C)C(=O)[C@H](OC(=O)c3ccccc3OC)C3=C(C)[C@@H](OC(=O)[C@H](O)[C@H](C=C(C)C)NC(=O)OC(C)(C)C)C[C@]2(O)C3(C)C)c1 | 0.4 | 2.3 | 1.1 | 3.3 | 0.9 | 3 | – | – | – | – | – | – | – | – | –
CCC(=O)O[C@H]1C(=O)[C@@]2(C)[C@H]([C@H](OC(=O)c3ccccc3)[C@]3(O)C[C@H](OC(=O)[C@H](O)[C@H](C=C(C)C)NC(=O)C4=CCCC4)C(C)=C1C3(C)C)[C@]1(OC(C)=O)CO[C@@H]1C[C@@H]2O | 1.2 | 12 | 0.4 | 6 | 14 | 15 | – | – | – | – | – | – | – | – | –
CCC(=O)O[C@H]1C(=O)[C@@]2(C)[C@H]([C@H](OC(=O)c3ccccc3)[C@]3(O)C[C@H](OC(=O)[C@H](O)[C@H](CC(C)C)NC(=O)OC4CCCCC4)C(C)=C1C3(C)C)[C@]1(OC(C)=O)CO[C@@H]1C[C@@H]2O | 4.8 | 3.8 | 1.4 | 14 | 18 | 10 | – | – | – | – | – | – | – | – | –
CCC(=O)O[C@H]1C(=O)[C@@]2(C)[C@H]([C@H](OC(=O)c3ccccc3)[C@]3(O)C[C@H](OC(=O)[C@H](O)[C@H](CC(C)C)NC(=O)C4CCCCC4)C(C)=C1C3(C)C)[C@]1(OC(C)=O)CO[C@@H]1C[C@@H]2O | 5.8 | 5.5 | 1.5 | 19 | 32 | 13 | – | – | – | – | – | – | – | – | –
CCC(=O)O[C@H]1C(=O)[C@@]2(C)[C@H]([C@H](OC(=O)c3ccccc3)[C@]3(O)C[C@H](OC(=O)[C@H](O)[C@H](CC(C)C)NC(=O)C4CCCC4)C(C)=C1C3(C)C)[C@]1(OC(C)=O)CO[C@@H]1C[C@@H]2O | 6.3 | 10 | 2.3 | 29 | 64 | 12 | – | – | – | – | – | – | – | – | –
CCC(=O)O[C@H]1C(=O)[C@@]2(C)[C@H]([C@H](OC(=O)c3cccc(OC)c3)[C@]3(O)C[C@H](OC(=O)[C@H](O)[C@H](C=C(C)C)NC(=O)OC4CCCCC4)C(C)=C1C3(C)C)[C@]1(OC(C)=O)CO[C@@H]1C[C@@H]2O | 1.23 | 12 | 1.44 | 14 | 14.8 | 9.7 | – | – | – | – | – | – | – | – | –
CCC(=O)O[C@H]1C(=O)[C@@]2(C)[C@H]([C@H](OC(=O)c3cccc(OC)c3)[C@]3(O)C[C@H](OC(=O)[C@H](O)[C@H](C=C(C)C)NC(=O)C4CC4)C(C)=C1C3(C)C)[C@]1(OC(C)=O)CO[C@@H]1C[C@@H]2O | 1.1 | 16 | 0.5 | 7.8 | 17.2 | 15.6 | – | – | – | – | – | – | – | – | –
CCC(=O)O[C@H]1C(=O)[C@@]2(C)[C@H]([C@H](OC(=O)c3ccccc3)[C@]3(O)C[C@H](OC(=O)[C@H](O)[C@H](C=C(C)C)NC(=O)C4CCC4)C(C)=C1C3(C)C)[C@]1(OC(C)=O)CO[C@@H]1C[C@@H]2O | 1.3 | 26 | 1.2 | 41 | 34 | 34 | – | – | – | – | – | – | – | – | –
CCC(=O)O[C@H]1C(=O)[C@@]2(C)[C@H]([C@H](OC(=O)c3ccccc3)[C@]3(O)C[C@H](OC(=O)[C@H](O)[C@H](C=C(C)C)NC(=O)OC4CCCCC4)C(C)=C1C3(C)C)[C@]1(OC(C)=O)CO[C@@H]1C[C@@H]2O | 1.2 | 13 | 1.4 | 8.9 | 15 | 6.4 | – | – | – | – | – | – | – | – | –
CCC(=O)O[C@H]1C(=O)[C@@]2(C)[C@H]([C@H](OC(=O)c3cccc(OC)c3)[C@]3(O)C[C@H](OC(=O)[C@H](O)[C@H](C=C(C)C)NC(=O)C4CCCC4)C(C)=C1C3(C)C)[C@]1(OC(C)=O)CO[C@@H]1C[C@@H]2O | 1.1 | 10 | 0.3 | 9.5 | 11 | 32 | – | – | – | – | – | – | – | – | –
